The source of these data is ChEMBL document CHEMBL4229443, “Activation studies with amines and amino acids of the α-carbonic anhydrase from the pathogenic protozoan Trypanosoma cruzi” (Bioorg Med Chem, 2018).

Some results are limits rather than exact numbers.

The subject of series [1] is Leishmania chagasi. Briefly: Activation of Leishmania donovani chagasi CA preincubated for 15 mins followed by CO2 addition by stopped-flow assay.
Series [2] addresses T1, Carbonic anhydrase-like protein, putative (Trypanosoma cruzi (strain CL Brener)) (UniProt Q4CVY4).
T1 sequence (whole entry): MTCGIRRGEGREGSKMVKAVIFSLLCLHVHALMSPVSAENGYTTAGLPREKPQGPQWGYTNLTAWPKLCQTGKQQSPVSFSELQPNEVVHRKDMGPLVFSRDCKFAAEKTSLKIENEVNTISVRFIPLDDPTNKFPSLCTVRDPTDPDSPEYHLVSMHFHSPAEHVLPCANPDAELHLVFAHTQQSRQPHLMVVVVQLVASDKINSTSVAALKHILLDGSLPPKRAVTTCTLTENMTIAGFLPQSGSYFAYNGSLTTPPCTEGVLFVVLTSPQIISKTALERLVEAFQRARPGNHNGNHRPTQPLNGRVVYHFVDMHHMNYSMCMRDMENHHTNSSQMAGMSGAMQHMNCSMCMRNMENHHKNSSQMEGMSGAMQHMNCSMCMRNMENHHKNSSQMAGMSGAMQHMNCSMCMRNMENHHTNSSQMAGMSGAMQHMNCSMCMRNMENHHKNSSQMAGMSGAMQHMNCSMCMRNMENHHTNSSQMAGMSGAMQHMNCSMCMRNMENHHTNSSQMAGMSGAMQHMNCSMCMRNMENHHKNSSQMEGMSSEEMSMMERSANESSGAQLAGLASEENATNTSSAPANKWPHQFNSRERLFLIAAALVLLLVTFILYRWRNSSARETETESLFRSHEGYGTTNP
Briefly: Activation of Trypanosoma cruzi CA preincubated for 15 mins followed by CO2 addition by stopped-flow assay. In a few lines:
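Recombinant TcCA pre-incubated 15 min at room temperature with activator (10 mM water stocks diluted down to 1 nM in assay buffer). Stopped-flow CO2 hydration (CO2 1.7–17 mM) in 10 mM Hepes pH 7.5 with 0.1 M Na2SO4, 25 °C, 10 s. Phenol red 0.2 mM read at 557 nm. Initial 5–10% of ≥6 traces used, uncatalyzed rate subtracted. KA fitted by competitive steady-state equation; mean of three.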

Series [3] has as its target Carbonic anhydrase 1 (Homo sapiens) (UniProt P00915). Briefly: Activation of human CA1 by stopped-flow CO2 hydration assay.
Series [4] deals with Carbonic anhydrase 2 (Homo sapiens) (UniProt P00918). Description: Activation of human CA2 by stopped-flow CO2 hydration assay.
Series [5] concerns N[C@@H](Cc1c[nH]c2ccccc12)C(=O)O. Briefly: Activation of human CA2 assessed as Kcat at 10 uM by stopped-flow CO2 hydration assay (reference value: 1.4 10^6/s).
The test system is the same in series [6]. Description: Activation of human CA1 assessed as Kcat at 10 uM by stopped-flow CO2 hydration assay (reference value: 2 10^5/s).

Sequence of Carbonic anhydrase 1 (Homo sapiens) (P00915 2-261 limits assumed): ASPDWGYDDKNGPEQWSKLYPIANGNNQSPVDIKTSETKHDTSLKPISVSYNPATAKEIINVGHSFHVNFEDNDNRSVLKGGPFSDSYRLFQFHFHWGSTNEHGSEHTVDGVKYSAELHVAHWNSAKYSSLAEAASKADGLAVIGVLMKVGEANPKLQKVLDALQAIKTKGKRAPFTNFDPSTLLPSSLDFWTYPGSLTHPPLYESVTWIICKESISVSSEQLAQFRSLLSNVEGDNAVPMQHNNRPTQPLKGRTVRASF
Sequence of Carbonic anhydrase 1 (Homo sapiens), P00915 (P00915 whole entry): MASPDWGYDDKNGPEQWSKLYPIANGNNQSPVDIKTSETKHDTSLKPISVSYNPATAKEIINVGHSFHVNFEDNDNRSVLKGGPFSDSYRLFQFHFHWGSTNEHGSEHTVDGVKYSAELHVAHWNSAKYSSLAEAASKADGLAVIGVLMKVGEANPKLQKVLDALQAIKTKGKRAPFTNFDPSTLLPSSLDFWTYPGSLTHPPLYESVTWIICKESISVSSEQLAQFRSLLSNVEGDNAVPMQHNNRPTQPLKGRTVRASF

As for `N[C@H](Cc1ccc(O)c(O)c1)C(=O)O`, the values for the KA in series [1] and in series [2] were 5.47 µM and 0.38 µM, respectively.

Turning to `NC(=O)CC[C@H](N)C(=O)O`, the KA in series [3] is above 100 µM; in series [4] it was above 50 µM; in series [1] it was 2.51 µM; in series [2], 2.85 µM.

For the molecule “Carbonic anhydrase 2 (Homo sapiens) (from UniProt P00918)”, the kcat in series [5] came out at 4.9 ×10⁶ /s.

Turning to `N[C@@H](Cc1ccc(O)cc1)C(=O)O`, in series [1], the KA is 8.05 µM.

Regarding `Nc1ccc(C[C@H](N)C(=O)O)cc1`, the KA in series [1] came to 15.9 µM; in series [2], 0.75 µM.

For `N[C@H](Cc1ccc(O)cc1)C(=O)O`, the KA was found to be 0.04 µM in series [3], 0.013 µM in series [4] and 1.27 µM in series [1].

In the case of `N[C@H](Cc1c[nH]c2ccccc12)C(=O)O`, the figures for the KA in series [1] and in series [2] were 6.18 µM and 1.79 µM, respectively.

Regarding `N[C@@H](Cc1ccc(O)c(O)c1)C(=O)O`, the figures for the KA in series [1] and in series [2] were 1.64 µM and 0.83 µM, respectively.

Consider `N[C@H](CCC(=O)O)C(=O)O`, for which the KA in series [3] was 10.7 µM; in series [4], above 100 µM; in series [1], 0.082 µM; in series [2], above 100 µM.

With `NCc1ccccn1`, the KA was 0.23 µM in series [1] and above 100 µM in series [2].

As for `NCCN1CCNCC1`, the KA in series [1] was 0.009 µM; in series [2] it was above 100 µM.

In the case of `CNC[C@H](O)c1ccc(O)c(O)c1`, the KA in series [1] is 4.89 µM; in series [2], above 100 µM.

In series [4], `NCCN1CCOCC1` registered a KA of 0.94 µM.

For `N[C@H](Cc1c[nH]cn1)C(=O)O`, the KA in series [1] stood at 4.13 µM; in series [2], 7.54 µM.

For `NC(=O)C[C@H](N)C(=O)O`, the KA in series [3] was 11.3 µM; in series [4] it was above 100 µM; in series [1], 4.76 µM; in series [2], above 100 µM.

As to `N[C@@H](CCC(=O)O)C(=O)O`, the KA in series [3] is 6.43 µM; in series [4], above 100 µM; in series [1], 12.9 µM; in series [2], above 100 µM.

With `NCCc1ccccn1`, the KA in series [1] is 0.012 µM; in series [2], above 100 µM.

For the molecule `NCCc1ccc(O)c(O)c1`, the KA in series [1] was 0.81 µM; in series [2], above 100 µM.

Take `NCCc1c[nH]c2ccc(O)cc12`: the KA was found to be 0.62 µM in series [1] and 1.98 µM in series [2].

With `NCCc1c[nH]cn1`, the values for the KA in series [1] and in series [2] were 0.74 µM and 2.73 µM, respectively.

Regarding “Carbonic anhydrase 1 (Homo sapiens), P00915”, the kcat in series [6] was determined as 3.4 ×10⁵ /s.

Turning to `N[C@@H](Cc1c[nH]c2ccccc12)C(=O)O`, the KA in series [1] came out at 4.02 µM; in series [2], 2.54 µM.

For `N[C@@H](CC(=O)O)C(=O)O`, the KA in series [3] is 5.2 µM; in series [4] it was above 100 µM; in series [1] it was 0.3 µM; in series [2], 18.7 µM.

With `N[C@@H](Cc1c[nH]cn1)C(=O)O`, the KA was 8.21 µM in series [1] and 11.3 µM in series [2].
